From ChEMBL document CHEMBL1132241, “Novel multidrug resistance reversal agents” (J Med Chem, 1999) come the findings set out here.

In data set [1] the test system is Mus musculus. Nature of the data set: Relative tumor growth inhibition against human epidermoid carcinoma KB/8.5 implanted subcutaneously only in mice at 8 mg/kg (DOX). The conditions noted are these: route subcutaneous. Format: functional. Put shortly:
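KB/8.5 cells grown in RPMI 1640 with 5% fetal calf serum plus colchicine (10 ng/mL), which was removed for two passages. 8 × 10^6 cells were then implanted sc in athymic nude mice. At 100-300 mg tumor mass, mice were grouped 5-10/group. Doxorubicin was given as a single iv dose (8 mg/kg). Tumor mass was measured on day 14, and relative growth was compared with saline control.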

Data set [2] concerns Mus musculus. Nature of the data set: Percent tumor growth inhibition obtained for the combination of DOX(8 mg/kg) together with MDR reversal agent versus DOX (8 mg/kg) alone on day 14 at 100 mg/kg dose(in vivo). Type of data set: functional. The conditions noted are these: 336 h, read-out: TGI. An outline of the steps: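 Athymic nude mice bearing sc KB/8.5 tumors (8×10^6 cells, colchicine withdrawn for two passages), grouped at 100–300 mg tumor mass, 5–10 mice/group. Doxorubicin 8 mg/kg given once iv; reversal agent or placebo given sc 2 h before and 2 h after. Tumor mass on day 14 used for relative tumor growth versus doxorubicin alone; Student t-test on log RTG.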

In a further data set the test system is S1B1-20. Nature of the data set: In vitro concentration required to inhibit tumor activity on subclone of human colon carcinoma cells (S1-B1-20) resistant to bisantrene. Type of data set: functional, cell-based. The following applies: Homo sapiens, S1B1-20. An outline of the steps:
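S1-B1-20 cells (S1 clone of LS 174 T, selected in bisantrene over 12–16 weeks) plated at 20 000 cells/well with or without 20 μM bisantrene, plus test agent 0.1–80 μM from DMSO stock (final DMSO ≤0.1%). 3 days, 37 °C, 7% CO2. Survival by sulforhodamine B at 540 nm. IC50 from best-fit curve of difference score (survival alone minus survival with bisantrene) at 50; 2–4 sets of measurements.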

The nature of data set [3]: Partition coefficient (logP). The following applies: octanol/water; read-out: logP. Format: physicochemical.
The nature of data set [4]: In vitro concentration at which 50% of human colon carcinoma cells (S1-B1-20) resistant to bisantrene have survived. Format: ADME, cell-based, S1B1-20. The following applies: S1-B1-20 human colon carcinoma cells resistant to bisantrene, read-out: LD50 (the source's name). An outline of the steps: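 S1-B1-20 cells (LS 174 T-derived S1 clone selected in bisantrene over 12–16 weeks), trypsinized, 20 000 cells/well. Test agent alone in DMSO (≤0.1% final), 0.1–80 µM, 3 days at 37 °C, 7% CO2. Survival by sulforhodamine B read at 540 nm versus untreated cells. Two to four measurement sets were made, and the value is the concentration giving 50% survival from a best-fit curve.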

The IC50 is the concentration that inhibits the measured activity by half. The term logP denotes a log measure of how a compound divides between an organic and an aqueous phase. Consider `COc1ccc(C(C#N)(CCCCCN2CCc3cc(OC)c(OCCCl)cc3C2)Sc2ccc(C)cc2)cc1OC` (stereo not given), for which, in the data set on Mus musculus [1], the Relative tumor growth came out at 75. Further, the inhibition in vivo at 100 mg/kg with Mus musculus [2] amounted to 64%. In addition, the IC50 in the data set on S1B1-20 worked out at 0.37 µM. Further, in data set [3], the logP is 6.77. Also, in data set [4], the CC50 came to 16.8 µM.
